Experimental data gathered from unrelated publications.
Each line is one published result; the experiments were not run side by side.
Target: Serine/threonine-protein kinase 17A (STK17A, Homo sapiens, UniProt Q9UEE5)
Residues used in one study (Q9UEE5 1-414): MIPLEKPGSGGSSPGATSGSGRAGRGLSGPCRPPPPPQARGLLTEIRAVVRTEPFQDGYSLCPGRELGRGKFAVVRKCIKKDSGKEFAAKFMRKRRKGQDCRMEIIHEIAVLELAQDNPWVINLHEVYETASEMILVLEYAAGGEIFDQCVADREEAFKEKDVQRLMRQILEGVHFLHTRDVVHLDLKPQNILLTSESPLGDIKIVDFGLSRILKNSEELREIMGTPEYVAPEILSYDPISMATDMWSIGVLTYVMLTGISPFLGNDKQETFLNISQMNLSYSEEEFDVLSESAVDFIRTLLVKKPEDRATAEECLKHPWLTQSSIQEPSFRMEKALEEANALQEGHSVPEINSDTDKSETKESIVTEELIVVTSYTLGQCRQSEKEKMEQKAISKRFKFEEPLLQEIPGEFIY

CC1CCCN1c1nccc(-c2cnn3ncccc23)n1 (centres unmarked)  remaining binding (binding; 1 µM): 84%
NS(=O)(=O)c1ccc(CNc2nc(Nc3cccc(NC(=O)N4CCCC4)c3)ncc2Br)cc1  remaining activity (enzyme activity, inhibitor, radiometric; 1 µM): 41%
Cc1ccc(NC(=O)c2ccc(C)c(C(F)(F)F)c2)cc1C#Cc1nn(C2CCC(O)CC2)c2ncnc(N)c12 (centres unmarked)  remaining signal (cell-free assay; 10 µM): 140%
O=C1NC(=O)c2cc(Nc3ccc(F)cc3)c(Nc3ccc(F)cc3)cc21  remaining signal (cell-free assay; 0.5 µM): 104%
c1cc(CN2CCOCC2)cc(Nc2ncc(C3CC3)c(NCCc3c[nH]cn3)n2)c1  remaining activity (enzyme activity, inhibitor, radiometric; 1 µM): 50%
Cc1c[nH]c2nccc(Oc3c(F)cc(Nc4cc(Cl)nc(N)n4)cc3F)c12  remaining binding (cell-free assay, competition with immobilised ligand; 0.1 µM): 100%
CNC(=O)c1cc(Oc2ccc(NC(=O)Nc3ccc(Cl)c(C(F)(F)F)c3)cc2)ccn1  inhibition (cell-free assay; 10 µM): 31%
Brc1cnc(Nc2cccc(CN3CCOCC3)c2)nc1NCCc1c[nH]cn1  remaining activity (enzyme activity, inhibitor, radiometric; 1 µM): 8%
CN1CC(Oc2cnc(C#N)cc2-c2ccn3nc(NC(=O)C4CC4)cc3c2)C1  inhibition (enzyme activity, inhibitor; 1 µM): 10%
O=C(Nc1ccc(Oc2ccc(F)cc2)cc1)N1CCc2ncccc2[C@H]1c1ccc(F)cc1  remaining binding (cell-free assay, competition with immobilised ligand; 1 µM): 86%
O=C(NCCCNc1nc(Nc2cccc(NC(=O)N3CCCC3)c2)ncc1I)c1cccs1  remaining activity (enzyme activity, inhibitor, radiometric; 1 µM): 2%
CN(C)C(=O)Cn1cc(-c2nc(C3(c4ccc(-c5cnc(N)nc5)cc4)CC3)no2)cn1  remaining binding (cell-free assay, competition with immobilised ligand; 1 µM): 100%
Cc1ccc(NC(=O)c2ccc(CN3CCN(C)CC3)cc2)cc1Nc1nc(-c2cccnc2)cs1  remaining signal (cell-free assay; 0.5 µM): 104%
O=C(O)[C@H]1[C@H](Cn2nnc3ccccc3c2=O)CC[C@@H]1C(=O)c1ccc(OCCC2CCOCC2)cc1  remaining binding (cell-free assay, competition with immobilised ligand; 1 µM): 97%
C#Cc1cccc(Nc2ncnc3cc(OCCOC)c(OCCOC)cc23)c1  remaining signal (cell-free assay; 0.5 µM): 99.7%
Cc1noc([C@H]2C[C@@H](c3ccc(C(F)(F)F)cc3)CN(C(=O)N3CCS(=O)(=O)C3)C2)n1  remaining binding (cell-free assay, competition with immobilised ligand; 1 µM): 100%
O=C(Nc1cccc(Nc2ncc(Br)c(NCCc3cnc[nH]3)n2)c1)N1CCCC1  remaining activity (enzyme activity, inhibitor, radiometric; 1 µM): 6%
N#CC1(c2ccccn2)CCN(Cc2cc(C(=O)N3CCCC3)c(=O)n3ccccc23)CC1  remaining binding (cell-free assay, competition with immobilised ligand; 1 µM): 96%
CCN(CC)CCNC(=O)c1c(C)[nH]c(/C=C2\C(=O)Nc3ccc(F)cc32)c1C  remaining signal (cell-free assay; 0.5 µM): 26.7%
Cc1nn(CC(F)(F)F)cc1Nc1ncc(Br)c(NCCCNC(=O)C2CCC2)n1  remaining activity (enzyme activity, inhibitor, radiometric; 1 µM): 5%
Cc1c(NC(=O)c2cc(C(N)=O)nc3cc(F)ccc23)c(C(F)(F)F)nn1Cc1ccc(C#N)cc1  remaining binding (cell-free assay, competition with immobilised ligand; 1 µM): 90%
Oc1cccc(-c2nc(N3CCOCC3)c3oc4ncccc4c3n2)c1  remaining signal (cell-free assay; 0.5 µM): 93.8%
NS(=O)(=O)c1ccc(CNc2nc(Nc3cccc(CN4CCOCC4)c3)ncc2Br)cc1  remaining activity (enzyme activity, inhibitor, radiometric; 1 µM): 58%
Cc1ccc(Nc2nccc(N(C)c3ccc4c(C)n(C)nc4c3)n2)cc1S(N)(=O)=O  inhibition (cell-free assay; 0.3 µM): -6%
O=C(N[C@H]1CCCCC/C=C\C2C[C@@]2(C(=O)O)NC(=O)[C@@H]2C[C@@H](Oc3ccncc3)CN2C1=O)OC1CCCC1 (some centres unmarked)  remaining binding (binding, competition with immobilised ligand; 1 µM): 100%
Cc1nn(CC(F)(F)F)cc1Nc1nccc(NCCc2cnc[nH]2)n1  remaining activity (enzyme activity, inhibitor, radiometric; 1 µM): 99%
